pIC50: −log10 of the molar value. Active and inactive are the calls of the source. The calls are words filed in the database; no cut-off is given here.

15 compounds from ChEMBL document CHEMBL1138880, “Synthesis of DNA-directed pyrrolidinyl and piperidinyl confined alkylating chloroalkylaminoanthraquinones: potential for development of tumor-selective N-oxides” (J Med Chem, 2006) can be followed below.

Test [1] concerns A2780. The experiment in a line: Inhibition of Doxorubicin-resistant A2780 cell growth. The format is functional, cell-based. The settings on record: Homo sapiens.
Test [2] has as its system A2780. The experiment in a line: Inhibition of cisplatin-resistant A2780 cell growth. The format is functional, cell-based. To be noted: Homo sapiens.
Test [3] relates to A2780. Nature of the test: Inhibition of A2780 cell growth. The format is functional, cell-based. The settings on record: Homo sapiens.
The test system of test [4] is A2780. The experiment in a line: Resistance factor, IC50 for A2780/cp70 cells/ IC50 for A2780 cells. The format is functional, Homo sapiens.
The subject of test [5] is Nucleic Acid. Nature of the test: Ability to interstand cross-link DNA by agarose gel cross-link assay. It is filed as nucleic-acid assay. The procedure, abridged: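 Linearised, 5′-end 32P-labelled pBR322 DNA (~100 ng) incubated with drug (0.01-10 µM final) in TEOA buffer at 37 °C for 1 h, then stopped. DNA was precipitated, heat-denatured in strand separation buffer (95 °C, 2 min), run on 0.8% agarose at 40 V overnight and autoradiographed. Cross-linked DNA was quantified by densitometry as the mean of three replicates.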

For test [6], the system named is A2780. Nature of the test: Resistance factor, IC50 for A2780 AD cells/ IC50 for A2780 cells. The format is functional, Homo sapiens.
Test [7] deals with Nucleic Acid. The experiment in a line: Induction of DNA unwinding by agarose gel based supercoiled plasmid pBR322 DNA mobility assay. The format is nucleic-acid assay. The procedure, abridged:
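Circular supercoiled pBR322 (250 ng) with compound in reaction buffer (Tris-HCl pH 7.9, NaCl, KCl, MgCl2, EDTA, BSA, ATP), 30 °C for 15 min; stopped, run on 0.8% agarose in 1× TAE at 100 V for 3 h, EtBr-stained 30 min, visualized under UV.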

Test [8] has as its system Nucleic Acid. The experiment in a line: Alkylation of DNA at 10 uM after 24 hrs by Taq polymerase stop assay. It is filed as nucleic-acid assay. The procedure, abridged: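 Linearised pBR322 was treated with drug for 24 h; the screening range was 1 nM-10 µM. Treated DNA was extended with labelled SRM primer and Taq polymerase over 30 cycles (95 °C 1 min, 58 °C 1 min, 74 °C). Products were run on a denaturing gel in TBE at 55 °C with mechlorethamine and untreated DNA, then autoradiographed to map guanine alkylation sites.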

For test [9], the system named is Nucleic Acid. Nature of the test: Ability to interstand cross-link DNA upto 100 uM by agarose gel cross-link assay. It is filed as nucleic-acid assay. The procedure, abridged:
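Agarose gel interstrand cross-link assay on linearised, 5′-end 32P-labelled pBR322 in TEOA buffer at 37 °C. Drug was tested across concentrations up to 100 µM and times up to 24 h. DNA was strand-separated at 95 °C, then run on 0.8% agarose and autoradiographed.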

In test [10] the test system is Panel NCI-60 (60 carcinoma cell lines). The experiment in a line: Cytotoxicity against NCI60 cell line. The format is functional. To be noted: Homo sapiens.

The pIC50 is the IC50 on a negative log10 scale, so that one unit is a factor of ten. Read a low pIC50 as a large IC50. For `O=C1c2ccccc2C(=O)c2c(NCCN3CCCC3CO)cccc21` (stereo not drawn), the pIC50 in test [1], in test [2] and in [3] was below 6.00 throughout.

In the case of `O=C1c2c(O)ccc(O)c2C(=O)c2c(NCCN3CCCCC3CO)ccc(NCCN3CCCCC3CO)c21` (stereo not drawn), the pIC50 was below 6.00 in [1], below 6.23 in test [2] and 6.13 in test [3]. In [4], the “Ratio IC50” value is 0.9.

`O=C1c2c(O)ccc(O)c2C(=O)c2c(NCCN3CCCCC3CCl)ccc(NCCN3CCCCC3CCl)c21` (stereo not drawn): the pIC50 was below 6.00 in test [1], below 6.00 in [2] and 6.75 in test [3]. In addition, the Activity result in [5] is “Time-dependent effect”.

Regarding `COc1cccc2c1C(=O)c1c(O)c3c(c(O)c1C2=O)C[C@@](O)(C(=O)CO)C[C@@H]3O[C@H]1C[C@H](N)[C@H](O)[C@H](C)O1` [DOXORUBICIN], the figures for the pIC50 in test [1], in test [2] and in test [3] were 7.21, 8.52 and 8.12, respectively. Further, the “Ratio IC50” value in [6] was determined as 8.1; in [4], 0.4.

Regarding `O=C1c2c(O)ccc(O)c2C(=O)c2c(NCC[N+]3([O-])CCCCC3CCl)ccc(NCC[N+]3([O-])CCCCC3CCl)c21` (stereo not drawn), the negative logarithm of the IC50 (pIC50) in test [1], in test [2] and in test [3] was below 6.00 throughout. In addition, in [7], the result was inactive.

As for `CN(C)CCNc1ccc(NCCN2CCC(Cl)C2)c2c1C(=O)c1c(O)ccc(O)c1C2=O` (stereo not drawn), the negative logarithm of the IC50 (pIC50) in test [1] was 6.47; in test [2], 7.02; in test [3], 7.17. In addition, the “Ratio IC50” value in test [6] is on record as 5; in test [4] it was 1.4.

Take `O=C1c2ccccc2C(=O)c2c(NCCN3CCCC3CCl)cccc21` (stereo not drawn): the pIC50 in [1], in test [2] and in test [3] was below 6.00 each time.

Consider `O=C1c2c(O)ccc(O)c2C(=O)c2c(NCCN3CCCC(CCl)C3)ccc(NCCN3CCCC(CCl)C3)c21` (stereo not drawn), for which the result in [8] and in [9] was inactive. Besides, the pIC50 in test [1], in test [2] and in test [3] was below 6.00 in each case.

Take `CN(C)CCNc1ccc(NCCN2CCC(Cl)CC2)c2c1C(=O)c1c(O)ccc(O)c1C2=O`: the result in [8] was inactive. The pIC50 in [1] was 6.37; in test [2] it was 6.27; in test [3], 6.24. Further, the “Ratio IC50” value in test [6] worked out at 0.7; in test [4] it was 0.9.

By GI50 is commonly meant the concentration that inhibits growth by half. Read a low GI50 as more potent growth inhibition. `CN(C)CCNc1ccc(NCCN2CCCC(Cl)C2)c2c1C(=O)c1c(O)ccc(O)c1C2=O` (stereo not drawn): the pIC50 was 7.12 in test [1], 7.20 in test [2] and 8.05 in [3]. Besides, the results for the “Ratio IC50” value in test [6] and in test [4] were 8.3 and 7, respectively. Also, the GI50 in [10] amounted to 182 nM.

As to `CN(C)CCNc1ccc(NCCN2CCCC2CCl)c2c1C(=O)c1c(O)ccc(O)c1C2=O` (stereo not drawn), the negative logarithm of the IC50 (pIC50) in [1] is 6.53; in [2], 7.10; in test [3], 7.54. Moreover, the “Ratio IC50” value is recorded as 10.1 in test [6] and 2.7 in [4]. In test [10], this compound yielded a 50% growth inhibitory concentration (GI50) of 96 nM.

With `O=C1c2c(O)ccc(O)c2C(=O)c2c(NCCN3CCCC(CO)C3)ccc(NCCN3CCCC(CO)C3)c21` (stereo not drawn), the pIC50 is below 6.00 in [1], 7.15 in test [2] and 7.15 in test [3]. Also, the “Ratio IC50” value in test [4] amounted to 1.

Regarding `O=C1c2c(O)ccc(O)c2C(=O)c2c(NCCN3CCCCC3)ccc(NCCN3CCCCC3)c21`, the pIC50 in [1], in test [2] and in test [3] was below 6.00 each time.

Turning to `CN(C)CCNc1ccc(NCCN2C(CCl)CCCC2CCl)c2c1C(=O)c1c(O)ccc(O)c1C2=O` (stereo not drawn), the results for the pIC50 in test [1], in [2] and in [3] were 6.97, 6.45 and 7.62, respectively. Further, the entries for the “Ratio IC50” value in test [6] and in [4] were 4.4 and 14.9, respectively.

With `CN(C)CCNc1ccc(NCCN2CCCCC2CCl)c2c1C(=O)c1c(O)ccc(O)c1C2=O` (stereo not drawn), the pIC50 in test [1] was 7.04; in [2], 7.16; in test [3], 7.40. Moreover, the “Ratio IC50” value is listed as 2.3 in test [6] and 1.7 in [4].
